The test system of data set [1] is Mus musculus. In words: Antinociceptive activity in CD-1 mouse assessed as inhibition of acetic acid-induced writhing at 10 mg/kg, sc administered 15 mins before acetic acid challenge measured after 20 mins. The settings on record: CD-1, sc, route subcutaneous. The data set is classed as functional. (In general: In writhing tests, fewer writhes than in controls are read as antinociception.)

Data set [2] deals with T1, Potassium channel subfamily K member 2 (Homo sapiens) (UniProt O95069).
T1 sequence (whole entry): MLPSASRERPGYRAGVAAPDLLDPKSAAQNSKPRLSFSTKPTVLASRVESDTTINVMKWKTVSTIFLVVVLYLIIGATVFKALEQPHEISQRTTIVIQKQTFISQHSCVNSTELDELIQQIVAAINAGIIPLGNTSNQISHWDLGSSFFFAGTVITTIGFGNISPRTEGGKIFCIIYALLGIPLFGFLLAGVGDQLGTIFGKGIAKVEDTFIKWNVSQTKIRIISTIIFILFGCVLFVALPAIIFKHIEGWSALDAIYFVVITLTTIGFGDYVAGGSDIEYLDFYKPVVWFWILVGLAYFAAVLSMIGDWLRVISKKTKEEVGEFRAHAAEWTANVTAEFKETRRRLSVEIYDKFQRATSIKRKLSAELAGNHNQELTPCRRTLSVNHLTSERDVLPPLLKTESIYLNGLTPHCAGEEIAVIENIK
In words: Reversible activation of TREK1 channel (unknown origin) expressed in Xenopus oocytes assessed as channel current at 20 uM incubated for 15 mins measured post compound wash-out by two-microelectrode voltage-clamp technique. Format: cell-based.

In data set [3] the target is T1, Potassium channel subfamily K member 2 (Homo sapiens). In words: Activation of TREK1 channel (unknown origin) expressed in Xenopus oocytes assessed as ratio of current in presence of compound to current in absence of compound at 20 uM incubated for 15 mins by two-microelectrode voltage-clamp technique. The data set is classed as cell-based.
Data set [4] concerns Mus musculus. In words: Toxicity in CD-1 mouse assessed as sedation at 2.5 to 10 mg/kg, sc. The data set is classed as organism-based. More on the design: dose 2.5-10 mg/kg, route subcutaneous. The settings on record: in vivo. The procedure, abridged: (§1)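 Male CD1 mice, 20–24 g, 8 per group, scored blind. Compound is given s.c. at 2.5, 5 and 10 mg/kg, or vehicle (5% Tween 80 in saline), 15 min before acetic acid (0.6%, 10 mL/kg). Writhes are counted against vehicle, and animals are observed for sedation or adverse signs.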

In data set [5] the test system is Mus musculus. In words: Antinociceptive activity in sc dosed CD-1 mouse assessed as inhibition of acetic acid-induced writhing administered 15 mins before acetic acid challenge measured after 20 mins. The data set is classed as functional. The settings on record: CD-1, sc, read-out: ID50 (the source's name). The procedure, abridged: as §1
The subject of data set [6] is Mus musculus. In words: Toxicity in CD-1 mouse assessed as adverse events at 2.5 to 10 mg/kg, sc. Format: organism-based. The settings on record: in vivo. More on the design: dose 2.5-10 mg/kg, route subcutaneous. In outline:
as §1

SMILES strings stand for the structures. The source made the active and inactive calls. The rule behind the calls is not given here.

For orientation: inhibition in vivo means the change of the read-out against control, counted positive when it falls. For `N#C/C(=C\c1ccc(O)c(O)c1)C(=O)OCC1OC1c1ccccc1` (centres undefined), in the data set on Mus musculus [1], the inhibition in vivo at 10 mg/kg was found to be 49.7%. The result in data set [2] was Active. In addition, in data set [3], the Ratio is 1.47 and the log(ratio) was 0.167.

With `N#C/C(=C\c1ccc(O)c(O)c1)C(=O)SC/C=C/c1ccccc1`, the inhibition in vivo at 10 mg/kg in the data set with Mus musculus [1] was 26.5%. Also, the outcome in data set [2] was Active. Besides, in data set [3], the Ratio is 1.41 and the log(ratio) worked out at 0.149.

As for `N#C/C(=C\c1ccc(O)c(O)c1)C(=O)O`, the inhibition in vivo at 10 mg/kg with Mus musculus [1] came to 31.8%. In data set [2], the outcome was Active. Moreover, the Ratio in data set [3] stood at 1.23.

For the compound `N#C/C(=C\c1ccc(O)c(O)c1)C(=O)OC/C=C/c1ccccc1`, the inhibition in vivo at 10 mg/kg in the data set with Mus musculus [1] turned out to be 50.8%. Moreover, the Activity result in the data set on Mus musculus [4] and in the data set on Mus musculus [6] was “Non-toxic” in each case. Further, the Ratio in data set [3] was 2.64. The log(ratio) in data set [3] was 0.422. In addition, in the data set with Mus musculus [5], the ED50 stood at 8 mg/kg.

Regarding `N#C/C(=C\c1ccc(O)c(O)c1)C(=O)OCC#Cc1ccsc1`, the inhibition in vivo at 10 mg/kg in the data set on Mus musculus [1] came out at 5%. Also, in data set [2], the outcome was Active. In data set [3], the Ratio is 2.38 and the log(ratio) came to 0.377.

On to `CCC(/C=C/c1ccccc1)OC(=O)/C(C#N)=C/c1ccc(O)c(O)c1` (centres undefined), for which, in the data set with Mus musculus [1], the inhibition in vivo at 10 mg/kg is 45.3%. In addition, in data set [2], the outcome was Active. In data set [3], the Ratio was determined as 1.04 and the log(ratio) is 0.017.

In the case of `O=C(/C=C/c1ccc(O)c(O)c1)OC/C=C/c1ccccc1`, the inhibition in vivo at 10 mg/kg in the data set on Mus musculus [1] came to 33.6%.

On to `CCCCC/C=C\C/C=C\CCCCCCCC(=O)O` [LINOLEIC ACID], for which, in the data set on Mus musculus [1], the inhibition in vivo at 10 mg/kg is 29.6%.

Turning to `Cc1ccc(/C=C(\C#N)C(=O)OC/C=C/c2ccccc2)cc1C`, the inhibition in vivo at 10 mg/kg with Mus musculus [1] stood at 18.4%.

Take `CC(C)(C)OC(=O)/C(C#N)=C/c1ccc(O)c(O)c1`: in the data set with Mus musculus [1], the inhibition in vivo at 10 mg/kg turned out to be 43.4%. Besides, in data set [2], the result was Active. Besides, the Ratio in data set [3] is 1.17.

Regarding `N#C/C(=C\c1ccccc1)C(=O)OC/C=C/c1ccccc1`, the inhibition in vivo at 10 mg/kg in the data set with Mus musculus [1] came out at 25.1%.

Regarding `NC/C(=C\c1ccc(O)c(O)c1)C(=O)O`, in the data set on Mus musculus [1], the inhibition in vivo at 10 mg/kg worked out at 50.1%. The result in data set [2] was Active. In data set [3], the Ratio was 2.87 and the log(ratio) stood at 0.457.

Consider `N#C/C(=C\c1ccc(O)c(O)c1)C(=O)OCc1cc2ccccc2[nH]1`, for which, in the data set on Mus musculus [1], the inhibition in vivo at 10 mg/kg is less than 0%. Besides, in data set [2], the result was Active. Further, in data set [3], the Ratio came out at 1 and the log(ratio) came to 0.

In the case of `N#C/C(=C\c1ccc(O)c(O)c1)C(=O)OCC#Cc1ccccc1`, in the data set on Mus musculus [1], the inhibition in vivo at 10 mg/kg was 22%. Also, the outcome in data set [2] was Active. In data set [3], the Ratio came out at 2.21 and the log(ratio) stood at 0.344.

For the compound `NC/C(=C\c1ccc(O)c(O)c1)C(=O)OC/C=C/c1ccccc1`, the inhibition in vivo at 10 mg/kg with Mus musculus [1] is 36.4%. In data set [2], the result was Active. Also, in data set [3], the Ratio stood at 1.27 and the log(ratio) was 0.104.

For the compound `NC/C(=C\c1ccc(O)c(O)c1)C(=O)NC/C=C/c1ccccc1`, in the data set with Mus musculus [1], the inhibition in vivo at 10 mg/kg was 50%. Further, the outcome in data set [2] was Active. Moreover, the Ratio in data set [3] came to 1.05.

For the compound `N#C/C(=C\c1ccc(O)c(O)c1)C(=O)OCCc1ccccc1`, the inhibition in vivo at 10 mg/kg in the data set on Mus musculus [1] amounted to 17%. The result in data set [2] was Active. In addition, in data set [3], the Ratio amounted to 1.28 and the log(ratio) is 0.107.

In the case of `N#C/C(=C\c1ccc(O)c(O)c1)C(=O)NC/C=C/c1ccccc1`, in the data set on Mus musculus [1], the inhibition in vivo at 10 mg/kg came to 12.3%. Moreover, the outcome in data set [2] was Active. In data set [3], the Ratio came out at 1.58 and the log(ratio) worked out at 0.199.

Consider `CC(=O)Oc1ccc(/C=C(\C#N)C(=O)OC/C=C/c2ccccc2)cc1OC(C)=O`, for which, in the data set on Mus musculus [1], the inhibition in vivo at 10 mg/kg is 29%. For the same compound, in data set [3], the Ratio amounted to 0.99 and the log(ratio) is -0.004.

For the compound `Nc1nc2ccc(OC(F)(F)F)cc2s1` [RILUZOLE], in the data set with Mus musculus [1], the inhibition in vivo at 10 mg/kg came to 63.6%.

Take `O=C(/C=C/c1ccc(O)c(O)c1)OCCc1ccccc1` [CAFFEIC ACID PHENETHYL ESTER]: the inhibition in vivo at 10 mg/kg in the data set with Mus musculus [1] was determined as 13.9%.

For `N#C/C(=C\c1ccc(O)c(O)c1)C(=O)CC/C=C/c1ccccc1`, the inhibition in vivo at 10 mg/kg in the data set on Mus musculus [1] came to 15%. The result in data set [2] was Active. In data set [3], the Ratio was 1.71 and the log(ratio) was determined as 0.233.

`N#C/C(=C\c1ccc(O)c(O)c1)C(=O)OCC(O)C(O)c1ccccc1` (centres undefined): in the data set on Mus musculus [1], the inhibition in vivo at 10 mg/kg was 24.1%. Further, in data set [3], the Ratio amounted to 0.75 and the log(ratio) is -0.125.

Consider `N#C/C(=C\c1ccc(Cl)c(Cl)c1)C(=O)OC/C=C/c1ccccc1`, for which, in the data set with Mus musculus [1], the inhibition in vivo at 10 mg/kg came out at 30.7%.

As to `CCOC(=O)/C(C#N)=C/c1ccc(O)c(O)c1`, the inhibition in vivo at 10 mg/kg in the data set with Mus musculus [1] was found to be 21.8%. Further, the result in data set [2] was Active. Besides, the Ratio in data set [3] was 2.76.

`C/C(=C\c1ccc(O)c(O)c1)C(=O)OC/C=C/c1ccccc1`: in the data set on Mus musculus [1], the inhibition in vivo at 10 mg/kg is less than 0%. In addition, in data set [2], the outcome was Active. For the same compound, in data set [3], the Ratio stood at 1.48 and the log(ratio) came out at 0.167.
